In ChEMBL document CHEMBL4033667, “Design, synthesis, and identification of a novel napthalamide-isoselenocyanate compound NISC-6 as a dual Topoisomerase-IIα and Akt pathway inhibitor, and evaluation of its anti-melanoma activity” (Eur J Med Chem, 2017):
The source made the active and inactive calls. The rule behind the calls is not given here.

Experiments:
UACC-903 [1] = assay: Antiproliferative activity against human UACC-903 cells harboring BRAF V600E mutant after 24 hrs by MTT assay; format: functional, cell-based; settings: UACC-903, 24 h
Procedure, shortened: (§1)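 MTT viability in melanoma lines grown in DMEM with 10% FBS and pen/strep at 37 °C, 5% CO2. 3000 cells/well, settled overnight, then exposed to compound (0 to 50 µM) in triplicate for 24, 48 or 72 h. MTT (5.0 mg/mL solution) added 3 h before termination. IC50 from non-linear regression (variable slope), mean ± SD.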

UACC-903 [2] = assay: Antiproliferative activity against human UACC-903 cells harboring BRAF V600E mutant after 48 hrs by MTT assay; format: functional, cell-based; settings: UACC-903, 48 h; procedure, shortened: as §1
UACC-903 [3] = assay: Antiproliferative activity against human UACC-903 cells harboring BRAF V600E mutant after 72 hrs by MTT assay; format: functional, cell-based; settings: UACC-903, 72 h; procedure, shortened: as §1
[4] = Antiproliferative activity against human 1205 Lu cells harboring BRAF V600E mutant after 24 hrs by MTT assay; format: functional, cell-based; procedure, shortened: as §1
[5] = Antiproliferative activity against human 1205 Lu cells harboring BRAF V600E mutant after 48 hrs by MTT assay; format: functional, cell-based; procedure, shortened: as §1
[6] = Antiproliferative activity against human 1205 Lu cells harboring BRAF V600E mutant after 72 hrs by MTT assay; format: functional, cell-based; procedure, shortened: as §1
[7] = Antiproliferative activity against human A375M cells harboring BRAF V600E mutant after 24 hrs by MTT assay; format: functional, cell-based; procedure, shortened: as §1
[8] = Antiproliferative activity against human A375M cells harboring BRAF V600E mutant after 48 hrs by MTT assay; format: functional, cell-based; procedure, shortened: as §1
[9] = Antiproliferative activity against human A375M cells harboring BRAF V600E mutant after 72 hrs by MTT assay; format: functional, cell-based; procedure, shortened: as §1
CHL-1 [10] = assay: Antiproliferative activity against human CHL-1 cells harboring wild type BRAF after 24 hrs by MTT assay; format: functional, cell-based; settings: CHL-1, 24 h; procedure, shortened: as §1
CHL-1 [11] = assay: Antiproliferative activity against human CHL-1 cells harboring wild type BRAF after 48 hrs by MTT assay; format: functional, cell-based; settings: CHL-1, 48 h; procedure, shortened: as §1
CHL-1 [12] = assay: Antiproliferative activity against human CHL-1 cells harboring wild type BRAF after 72 hrs by MTT assay; format: functional, cell-based; settings: CHL-1, 72 h; procedure, shortened: as §1
NHDF [13] = assay: Cytotoxicity against human NHDF cells assessed as reduction in cell viability at 2.5 uM after 48 hrs by MTT assay; format: cell-based
Procedure, shortened: (§2)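 nHDF normal fibroblasts grown in serum-free fibroblast basal medium with growth kit and pen/strep/amphotericin B. Treated 48 h at set concentrations, with viability read by MTT assay.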

NHDF [14] = assay: Cytotoxicity against human NHDF cells assessed as reduction in cell viability at 5 uM after 48 hrs by MTT assay; format: cell-based; procedure, shortened: as §2
[15] = molecular target: DNA topoisomerase 2-alpha (Homo sapiens) (UniProt P11388); assay: Inhibition of human DNA topoisomerase 2alpha assessed as decrease in relaxation of supercoiled pBR322 DNA at 0.5 to 5 uM after 1 hr by ethidium bromide staining-based agarose gel electrophoresis
Sequence of DNA topoisomerase 2-alpha (Homo sapiens) (P11388 whole entry): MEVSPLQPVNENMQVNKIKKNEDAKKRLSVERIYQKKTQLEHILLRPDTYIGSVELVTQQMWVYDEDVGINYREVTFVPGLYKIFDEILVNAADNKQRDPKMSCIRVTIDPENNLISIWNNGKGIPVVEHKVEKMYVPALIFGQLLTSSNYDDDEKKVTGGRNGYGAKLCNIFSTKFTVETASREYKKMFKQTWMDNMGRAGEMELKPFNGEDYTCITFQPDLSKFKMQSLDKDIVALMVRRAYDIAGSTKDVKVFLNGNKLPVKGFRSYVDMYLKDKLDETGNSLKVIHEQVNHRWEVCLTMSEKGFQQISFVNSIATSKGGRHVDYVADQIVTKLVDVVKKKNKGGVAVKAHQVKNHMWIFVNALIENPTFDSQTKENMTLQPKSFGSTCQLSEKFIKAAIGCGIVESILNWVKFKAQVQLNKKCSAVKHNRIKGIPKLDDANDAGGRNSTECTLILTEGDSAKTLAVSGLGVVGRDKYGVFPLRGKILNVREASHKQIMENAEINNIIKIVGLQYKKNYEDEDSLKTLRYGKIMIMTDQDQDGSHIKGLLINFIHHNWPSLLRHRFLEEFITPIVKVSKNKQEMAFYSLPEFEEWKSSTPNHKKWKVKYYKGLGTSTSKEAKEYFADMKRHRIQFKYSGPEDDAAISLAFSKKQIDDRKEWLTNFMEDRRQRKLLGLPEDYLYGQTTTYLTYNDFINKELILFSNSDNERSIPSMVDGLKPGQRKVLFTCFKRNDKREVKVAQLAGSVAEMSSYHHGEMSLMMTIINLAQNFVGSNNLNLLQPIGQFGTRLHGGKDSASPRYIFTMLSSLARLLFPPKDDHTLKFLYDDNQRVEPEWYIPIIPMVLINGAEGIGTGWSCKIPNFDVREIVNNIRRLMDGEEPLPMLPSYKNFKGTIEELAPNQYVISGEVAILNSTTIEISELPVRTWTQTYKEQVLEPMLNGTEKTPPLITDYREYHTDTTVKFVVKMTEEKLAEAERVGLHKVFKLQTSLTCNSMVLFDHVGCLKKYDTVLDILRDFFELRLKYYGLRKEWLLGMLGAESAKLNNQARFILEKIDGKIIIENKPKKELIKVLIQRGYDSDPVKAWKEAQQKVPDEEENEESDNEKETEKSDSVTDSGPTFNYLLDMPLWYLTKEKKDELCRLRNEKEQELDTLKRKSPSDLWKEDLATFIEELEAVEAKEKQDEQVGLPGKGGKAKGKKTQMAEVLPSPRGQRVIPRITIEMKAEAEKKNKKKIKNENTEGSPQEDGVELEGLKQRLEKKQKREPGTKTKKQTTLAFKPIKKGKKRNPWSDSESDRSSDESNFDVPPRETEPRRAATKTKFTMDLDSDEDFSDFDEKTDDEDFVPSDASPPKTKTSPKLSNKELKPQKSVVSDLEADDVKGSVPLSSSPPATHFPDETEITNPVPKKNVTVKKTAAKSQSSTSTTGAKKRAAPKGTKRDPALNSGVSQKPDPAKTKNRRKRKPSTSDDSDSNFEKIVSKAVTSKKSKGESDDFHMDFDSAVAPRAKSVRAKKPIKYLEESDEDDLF
Procedure, shortened: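 Kit-based relaxation assay: supercoiled plasmid DNA with 4 units of human Topo-IIα in assay buffer plus test agent or DMSO at 37 °C (1 h in legend, 30 min in methods). Stopped with 10% SDS, then proteinase K 15 min at 37 °C. Run on 1% agarose 1-2 h, ethidium bromide 2 h, destain 15 min in TAE, UV imaging.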

Row | SMILES | IC50 (UACC-903 [1]) [µM] | IC50 (UACC-903 [2]) [µM] | IC50 (UACC-903 [3]) [µM] | IC50 [4] [µM] | IC50 [5] [µM] | IC50 [6] [µM] | IC50 [7] [µM] | IC50 [8] [µM] | IC50 [9] [µM] | IC50 (CHL-1 [10]) [µM] | IC50 (CHL-1 [11]) [µM] | IC50 (CHL-1 [12]) [µM] | Activity (NHDF [13]) [%] | Activity (NHDF [14]) [%] | inhibition [15]
1 | O=C1c2cccc3cc([N+](=O)[O-])cc(c23)C(=O)N1CCN=C=[Se] | 21.6 | 14.4 | 15.9 | 21.6 | 19.9 | 20.3 | 24.8 | 21 | 24 | 15.3 | 12.6 | 11 | – | – | –
2 | O=C1c2cccc3cccc(c23)C(=O)N1CCN=C=[Se] | 6.3 | 5.5 | 5.9 | 11 | 10.7 | 9.4 | 9.7 | 7.8 | 8 | 6.3 | 6.8 | 7.6 | – | – | –
3 | N=C(N)[Se]CCN1C(=O)c2cccc3cc([N+](=O)[O-])cc(c23)C1=O | > 50 | 18.1 | 14 | > 50 | > 50 | 39.6 | > 50 | > 50 | 25.8 | > 50 | 8.5 | 13.5 | – | – | –
4 | CN(C)CCN1C(=O)c2cccc3cc([N+](=O)[O-])cc(c23)C1=O [MITONAFIDE] | 11.4 | 0.8 | 0.5 | 11.1 | 0.9 | 0.6 | 3.8 | 1.5 | 1.3 | 2.8 | 0.9 | 0.5 | < 20 | < 20 | Active
5 | CCCS(=O)(=O)Nc1ccc(F)c(C(=O)c2c[nH]c3ncc(-c4ccc(Cl)cc4)cc23)c1F [VEMURAFENIB] | > 50 | 12.3 | 2.7 | > 50 | 7.6 | 2 | > 50 | 2.05 | 0.5 | > 50 | 20 | 12.7 | – | – | –
